Key:
hIYD·flox = target: T1, hIYD·flox (Homo sapiens, UniProt Q6PHW0); assay: Stopped-flow kinetics of halotyrosine binding to hIYD·flox; details: relative to Cl-, Br- and I-Tyr
T1 sequence (Q6PHW0 32-289): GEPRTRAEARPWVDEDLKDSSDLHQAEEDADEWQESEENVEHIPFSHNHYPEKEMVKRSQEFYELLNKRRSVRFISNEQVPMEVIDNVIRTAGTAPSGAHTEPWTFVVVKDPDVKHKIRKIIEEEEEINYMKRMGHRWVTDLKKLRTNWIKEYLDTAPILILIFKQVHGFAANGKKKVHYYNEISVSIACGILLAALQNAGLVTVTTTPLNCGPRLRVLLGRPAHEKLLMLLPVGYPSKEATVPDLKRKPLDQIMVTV
Summary of the method: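 hIYD (residues 1–31 removed, SUMO fusion, SUMO cleaved) in 500 mM NaCl, 10% glycerol, 1 mM DTT, 50 mM sodium phosphate pH 7.4, 25 °C. Stopped-flow mixing of equal volumes under air: hIYD·flox 2 μM final with halotyrosine 5–50 μM final. Flavin fluorescence quench (λex 450 nm, λem >530 nm) followed 1 ms–1 s, fit single-exponential. kon from least-squares fit of kobs versus ligand concentration.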

hIYD·flhq [1] = target: T2, hIYD·flhq (Homo sapiens, UniProt Q6PHW0); assay: Stopped-flow single-turnover oxidation of hIYD·flhq by halotyrosines; type: biochemical; details: set by detection threshold of the stopped-flow instrument
T2 sequence (Q6PHW0 32-289): T1 sequence (Q6PHW0 32-289)
Summary of the method: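 Anaerobic stopped-flow at 25 °C, pH 7.4 phosphate/NaCl/glycerol/DTT buffer. Dithionite-reduced hIYD·flhq was mixed 1:1 with argon-sparged halotyrosine. At 8 μM enzyme, I-Tyr was 20–200 μM and A446 was followed from 10 ms to beyond 7 s with single-exponential fits. At 5 μM enzyme, substrate was 200 μM, with diode-array spectra from 4 ms plus A360 traces fit single- or double-exponential. Spectra were globally analysed.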

IYD = details: cited from earlier work
hIYD = details: estimate, limited by solubility; cited from earlier work
hIYD·flhq [2] = target: T2, hIYD·flhq; assay: Stopped-flow oxidation of hIYD·flhq by oxygen; type: biochemical; details: A446, 25 °C, pH 7.4, oxygen 60–610 μM
Summary of the method: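 hIYD·flhq, made by stoichiometric dithionite titration under anaerobic conditions, 5 μM final, in 500 mM NaCl, 10% glycerol, 1 mM DTT, 50 mM sodium phosphate pH 7.4, 25 °C. Stopped-flow mix with equal volume of same buffer equilibrated with air or 10/50/100% O2 (oxygen solutions 60–610 μM). A446 traces single-exponential; diode-array spectra 4 ms–7 s. kox from linear fit of kobs versus [O2]; three independent measurements averaged.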

## N[C@@H](Cc1ccc(O)c(F)c1)C(=O)O [F-Tyr]
hIYD·flox
  binding rate (kon) slower than the other halotyrosines: approximately 5 fold
hIYD·flox; listed as fluorotyrosine
  binding rate (kon) slower than the other halotyrosines: 5 fold
hIYD·flhq [1]
  oxidation of flhq slower than that with I-Tyr: at least 160 fold
IYD
  dehalogenation by IYD: inert

## N[C@@H](Cc1ccc(O)cc1)C(=O)O [Tyr, tyrosine]
hIYD
  Kd: > 1000 µM

## O=O [oxygen]
hIYD·flhq [2]
  kox, second-order rate constant for reaction between hIYD·flhq and oxygen: (9.3 ± 0.3) × 10^3 M^–1 s^–1

— PMC4938124 (Biochemistry, 2015)
